What was measured:
[1] = test system: Rattus norvegicus; test: Apparent terminal half life as total radioactivity in female Sprague-Dawley rat plasma at 5 mg/kg, iv administered as single dose by LC/MS/MS analysis; format: ADME, organism-based; set-up: dose 5 mg/kg, dosed compound name [14C]Sunitinib, route intravenous; conditions: in vivo
In short: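 Single dose of [14C]sunitinib L-malate as free base, 50 µCi/kg. IV dose was 5 mg/kg by tail vein in 5 females. Oral dose was 15 mg/kg by gavage in 3 females and 3 males. Total radioactivity was by scintillation counting. […] Cmax was read from raw data, t½ by log-linear regression, AUC by linear trapezoidal rule.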

[2] = test system: Cynomolgus monkey; test: AUC (0 to infinity) as total radioactivity in male cynomolgus monkey plasma at 6 mg/kg, po administered as single dose by LC/MS/MS analysis; format: ADME, organism-based, Macaca fascicularis; set-up: time infinity, dose 6 mg/kg, dosed compound name [14C]Sunitinib, route oral; conditions: in vivo
In short: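 Cynomolgus monkeys of both sexes received one oral gavage of [14C]sunitinib L-malate at 6 mg/kg (37 µCi/kg). Femoral-vein blood was taken into heparin from 0.5 to 336 h. Plasma was kept cold and protected from light, then stored at -80 °C. Total radioactivity was by scintillation counting and sunitinib by methanol-extraction LC-MS-MS. Cmax was from raw data, t½ from the log-linear terminal slope, AUC(0-∞) by linear trapezoidal rule.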

[3] = Drug recovery in feces of female cynomolgus monkey at 6 mg/kg, po administered as single dose during 0 to 336 hrs by liquid scintillation counting; format: ADME, organism-based, Macaca fascicularis; set-up: dose 6 mg/kg, dosed compound name [14C]Sunitinib, route oral; conditions: in vivo
[4] = test system: Cynomolgus monkey; test: Total drug recovery in male cynomolgus monkey at 6 mg/kg, po administered as single dose during 0 to 336 hrs by liquid scintillation counting; format: ADME, organism-based, Macaca fascicularis; set-up: dose 6 mg/kg, dosed compound name [14C]Sunitinib, route oral; conditions: in vivo
[5] = test system: Brain; test: Drug concentration in female albino rat brain assessed as radioactivity per gram of tissue at 20 mg/kg administered as single dose via gastric gavage measured after 3 hrs by autoradiographic analysis; format: ADME, organism-based; set-up: dose 20 mg/kg, dosed compound name [14C]Sunitinib; conditions: in vivo, po
In short: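 Sprague Dawley (albino) rats, ca 7-8 weeks old, received a single gastric-gavage dose of [14C]sunitinib L-malate at 20 mg/kg (15 mg freebase/kg, 100 µCi/kg). One animal per sex killed by CO2 at 3, 6, 24, 72 and 168 h, then frozen in CO2/hexane. 30 µm sagittal sections were cut and freeze-dried. Radioactivity per gram quantified by whole-body autoradiography using regression against standards. LOQ 0.04–0.06 µg freebase equiv/g.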

[6] = Drug concentration in female albino rat lymph node assessed as radioactivity per gram of tissue at 20 mg/kg administered as single dose via gastric gavage measured after 3 hrs by autoradiographic analysis; format: ADME, organism-based; set-up: dose 20 mg/kg, dosed compound name [14C]Sunitinib; conditions: in vivo, po
In short: (§1)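 Sprague Dawley albino rats, ca 7-8 weeks old, dosed once by gastric gavage with [14C]sunitinib L-malate (15 mg freebase/kg, 100 µCi/kg). One male and one female killed by CO2 at 3, 6, 24, 72 and 168 h. Carcasses frozen in solid CO2/hexane, embedded and cut into 30 µm sagittal sections, then freeze-dried. Radioactivity quantified by whole-body autoradiography against standards by regression, background subtracted.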

[7] = test system: Stomach; test: Drug concentration in male Lister Hooded pigmented rat stomach assessed as radioactivity per gram of tissue at 20 mg/kg administered as single dose via gastric gavage measured after 24 hrs by autoradiographic analysis; format: ADME, organism-based; set-up: dose 20 mg/kg, dosed compound name [14C]Sunitinib; conditions: in vivo, po
[8] = test system: Pancreas; test: Drug concentration in male Lister Hooded pigmented rat pancreas assessed as radioactivity per gram of tissue at 20 mg/kg administered as single dose via gastric gavage measured after 24 hrs by autoradiographic analysis; format: ADME, organism-based; set-up: dose 20 mg/kg, dosed compound name [14C]Sunitinib; conditions: in vivo, po
[9] = test system: Zone of skin; test: Drug concentration in male Lister Hooded pigmented rat abdomen skin assessed as radioactivity per gram of tissue at 20 mg/kg administered as single dose via gastric gavage measured after 24 hrs by autoradiographic analysis; format: ADME, organism-based; set-up: dose 20 mg/kg, dosed compound name [14C]Sunitinib; conditions: in vivo, po
[10] = test system: Adrenal; test: Drug concentration in male albino rat adrenal assessed as radioactivity per gram of tissue at 20 mg/kg administered as single dose via gastric gavage measured after 6 hrs by autoradiographic analysis; format: ADME, organism-based; set-up: dose 20 mg/kg, dosed compound name [14C]Sunitinib; conditions: in vivo, po
[11] = test system: Small intestine; test: Drug concentration in female albino rat small intestine assessed as radioactivity per gram of tissue at 20 mg/kg administered as single dose via gastric gavage measured after 6 hrs by autoradiographic analysis; format: ADME, organism-based; set-up: dose 20 mg/kg, dosed compound name [14C]Sunitinib; conditions: in vivo, po
[12] = Drug concentration in male Lister Hooded pigmented rat lachrymal gland assessed as radioactivity per gram of tissue at 20 mg/kg administered as single dose via gastric gavage measured after 168 hrs by autoradiographic analysis; format: ADME, organism-based; set-up: dose 20 mg/kg, dosed compound name [14C]Sunitinib; conditions: in vivo, po
[13] = test system: Zone of skin; test: Drug concentration in male Lister Hooded pigmented rat abdomen skin assessed as radioactivity per gram of tissue at 20 mg/kg administered as single dose via gastric gavage measured after 168 hrs by autoradiographic analysis; format: ADME, organism-based; set-up: dose 20 mg/kg, dosed compound name [14C]Sunitinib; conditions: in vivo, po
[14] = test system: Stomach; test: Drug concentration in male Lister Hooded pigmented rat stomach assessed as radioactivity per gram of tissue at 20 mg/kg administered as single dose via gastric gavage measured after 168 hrs by autoradiographic analysis; format: ADME, organism-based; set-up: dose 20 mg/kg, dosed compound name [14C]Sunitinib; conditions: in vivo, po
[15] = test system: Small intestine; test: Drug concentration in female albino rat small intestine assessed as radioactivity per gram of tissue at 20 mg/kg administered as single dose via gastric gavage measured after 3 hrs by autoradiographic analysis; format: ADME, organism-based; set-up: dose 20 mg/kg, dosed compound name [14C]Sunitinib; conditions: in vivo, po
[16] = test system: Brain; test: Drug concentration in male albino rat brain assessed as radioactivity per gram of tissue at 20 mg/kg administered as single dose via gastric gavage measured after 3 hrs by autoradiographic analysis; format: ADME, organism-based; set-up: dose 20 mg/kg, dosed compound name [14C]Sunitinib; conditions: in vivo, po
[17] = test system: Spleen; test: Drug concentration in male Lister Hooded pigmented rat spleen assessed as radioactivity per gram of tissue at 20 mg/kg administered as single dose via gastric gavage measured after 72 hrs by autoradiographic analysis; format: ADME, organism-based; set-up: dose 20 mg/kg, dosed compound name [14C]Sunitinib; conditions: in vivo, po
[18] = Drug concentration in male Lister Hooded pigmented rat brown fat assessed as radioactivity per gram of tissue at 20 mg/kg administered as single dose via gastric gavage measured after 168 hrs by autoradiographic analysis; format: ADME, organism-based, Brown adipose tissue; set-up: dose 20 mg/kg, dosed compound name [14C]Sunitinib; conditions: in vivo, po
[19] = Drug concentration in female albino rat thyroid gland assessed as radioactivity per gram of tissue at 20 mg/kg administered as single dose via gastric gavage measured after 72 hrs by autoradiographic analysis; format: ADME, organism-based; set-up: dose 20 mg/kg, dosed compound name [14C]Sunitinib; conditions: in vivo, po
[20] = Drug concentration in female Lister Hooded pigmented rat eye assessed as radioactivity per gram of tissue at 20 mg/kg administered as single dose via gastric gavage measured after 24 hrs by autoradiographic analysis; format: ADME, organism-based; set-up: dose 20 mg/kg, dosed compound name [14C]Sunitinib; conditions: in vivo, po
In short: (§2)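 Lister Hooded (pigmented) rats, ca 7-8 weeks old, acclimated 7 days, given [14C]sunitinib L-malate by gastric gavage at 20 mg/kg (15 mg freebase/kg, 100 µCi/kg). One male and one female killed by CO2 at 24, 72, 168 and 336 h. Carcasses frozen in solid CO2/hexane and embedded in frozen cellulose. 30 µm sagittal cryosections were freeze-dried. Tissue radioactivity measured by quantitative whole-body autoradiography against calibration standards, with background subtracted.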

[21] = test system: Adrenal; test: Drug concentration in male albino rat adrenal assessed as radioactivity per gram of tissue at 20 mg/kg administered as single dose via gastric gavage measured after 72 hrs by autoradiographic analysis; format: ADME, organism-based; set-up: dose 20 mg/kg, dosed compound name [14C]Sunitinib; conditions: in vivo, po
[22] = test system: Spleen; test: Drug concentration in male albino rat spleen assessed as radioactivity per gram of tissue at 20 mg/kg administered as single dose via gastric gavage measured after 6 hrs by autoradiographic analysis; format: ADME, organism-based; set-up: dose 20 mg/kg, dosed compound name [14C]Sunitinib; conditions: in vivo, po
[23] = Drug concentration in male albino rat bladder assessed as radioactivity per gram of tissue at 20 mg/kg administered as single dose via gastric gavage measured after 24 hrs by autoradiographic analysis; format: ADME, organism-based, Urinary bladder; set-up: dose 20 mg/kg, dosed compound name [14C]Sunitinib; conditions: in vivo, po
[24] = test system: Liver; test: Drug concentration in female albino rat liver assessed as radioactivity per gram of tissue at 20 mg/kg administered as single dose via gastric gavage measured after 24 hrs by autoradiographic analysis; format: ADME, organism-based; set-up: dose 20 mg/kg, dosed compound name [14C]Sunitinib; conditions: in vivo, po; in short: as §1
[25] = test system: Lung; test: Drug concentration in female albino rat lung assessed as radioactivity per gram of tissue at 20 mg/kg administered as single dose via gastric gavage measured after 24 hrs by autoradiographic analysis; format: ADME, organism-based; set-up: dose 20 mg/kg, dosed compound name [14C]Sunitinib; conditions: in vivo, po; in short: as §1
[26] = Drug concentration in female Lister Hooded pigmented rat pituitary gland assessed as radioactivity per gram of tissue at 20 mg/kg administered as single dose via gastric gavage measured after 24 hrs by autoradiographic analysis; format: ADME, organism-based; set-up: dose 20 mg/kg, dosed compound name [14C]Sunitinib; conditions: in vivo, po; in short: as §2

t1/2 lambda z [1]: 10.3 h
AUC [2]: 9095 ng.Eq.hr/ml
Radiolabel recovery [3]: 84.1%
Radiolabel recovery [4]: 94.1%
Radiolabel recovery [5]: 0.52 ugequiv
Radiolabel recovery [6]: 12.39 ugequiv
Radiolabel recovery [7]: 0.67 ugequiv
Radiolabel recovery [8]: 1.23 ugequiv
Radiolabel recovery [9]: 5.57 ugequiv
Radiolabel recovery [10]: 13.57 ugequiv
Radiolabel recovery [11]: 10.28 ugequiv
Radiolabel recovery [12]: 0.06 ugequiv
Radiolabel recovery [13]: 0.58 ugequiv
Radiolabel recovery [14]: 0.06 ugequiv
Radiolabel recovery [15]: 14.16 ugequiv
Radiolabel recovery [16]: 0.3 ugequiv
Radiolabel recovery [17]: 0.13 ugequiv
Radiolabel recovery [18]: 0.06 ugequiv
Radiolabel recovery [19]: 0.26 ugequiv
Radiolabel recovery [20]: 31.8 ugequiv
Radiolabel recovery [21]: 1.52 ugequiv
Radiolabel recovery [22]: 16.24 ugequiv
Radiolabel recovery [23]: 0.35 ugequiv
Radiolabel recovery [24]: 2.8 ugequiv
Radiolabel recovery [25]: 1.64 ugequiv
Radiolabel recovery [26]: 2.87 ugequiv
Compound: CCN(CC)CCNC(=O)c1c(C)[nH]c(/[14CH]=C2\C(=O)Nc3ccc(F)cc32)c1C.O=C(O)C[C@H](O)C(=O)O

Source: ChEMBL document CHEMBL3525900, “Pharmacokinetics, distribution, and metabolism of [14C]sunitinib in rats, monkeys, and humans” (Drug Metab Dispos, 2012)
